First the molecules themselves.
B1: tRNA (parent)
chain: GUUCCGUUGGCGUAAUGGUAACGCGUCUCCCUCCUAAGGAGAAGACUGCGGGUUCGAGUCCCGUACGGAACG

Variants at the floor of the assay were thinned out.

In the series the parent is B1. Put plainly: yeast fitness relative to wild type (ratio to wild type); higher = fitter; tRNA-Arg(CCU), competitive growth, 37 C, YPD. An outline of the steps:
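Variants of the tRNA-Arg(CCU) gene, chemically synthesised with a 3% per-site mutation rate at 69 sites, were placed at the native genomic locus in Saccharomyces cerevisiae. The pooled strains were competed in YPD at 37°C for 24 hours in six parallel replicates. Gene amplicons from the start population and from each end population were read by 100-nucleotide paired-end sequencing. Darwinian fitness relative to wild type came from changes in genotype frequencies; genotypes needed ≥ 100 starting reads, and estimates < 0.5 were set to 0.5.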
On to U3A A36G G56A A65C A69C, for which the yeast fitness is no more than 0.5. As to A21C C49G, the yeast fitness came to 0.732. Then A14C C66A, with 0.722; and C5U A14G U28C U64C, with no more than 0.5; and G12A G25A A65G, with 0.682.

On to U16C U26C A36C U64A A70C, for which the yeast fitness was no more than 0.5. The result for U16C C31U reads 0.953; that for C4A C5A C30A C31U C33A A40U C60G, no more than 0.5; that for G6A C29G U47C U59A, no more than 0.5.

As to G6A C11U U13C A43G G67U, the yeast fitness was no more than 0.5. The result for C4U C34U G68C reads no more than 0.5; that for C11A C46U C62A A65C, no more than 0.5; that for G23C C33G A42U G56U C62U, no more than 0.5. The result for C4U G10A G23C reads no more than 0.5; that for G6A U32C G44A C46A G52A C66U, 0.567; that for C11A U13C C27A G63A, no more than 0.5. The result for A15C C31U A45U G51C reads no more than 0.5; that for U3C C11U U53C, 0.588; that for C22G C66A, 0.704. As for U13A A43U, the yeast fitness came to 0.855.

As to A21C C33U C61A, the yeast fitness is 0.593.

Consider U32A U53A, for which the yeast fitness was no more than 0.5.

Regarding U16G G44C C62U, the yeast fitness is 0.566. Turning to U28A G38C G41A C46A, the yeast fitness was no more than 0.5. On to G17U A37U A57C, for which the yeast fitness is no more than 0.5. Then G39C C60U, with 0.656; and C27A A45U G56A C60U, with no more than 0.5; and U2A C4G U8A G12A G48A A69C, with 0.544. With A42G C66U, the yeast fitness is 0.814. The result for G12A C24A C27A reads no more than 0.5; that for A36U A45U C66U, 0.535; that for C31A G48A A69C, 0.678.

For U2A C5A, the yeast fitness was 0.611. In the case of A15U U19C C31U A40C, the yeast fitness was no more than 0.5.

In the case of A21C U53G C62U G68C, the yeast fitness was no more than 0.5. With A14C A36C A69U, the yeast fitness amounted to 0.905.

G23C A42C U47A C49G: the yeast fitness was no more than 0.5. The result for U7G A20G U47A C61A reads 0.597. For C5U U8C A43U C66U, the yeast fitness was no more than 0.5.

For A45G, the yeast fitness amounted to 0.991. G6A C11G C33G A70U: the yeast fitness was no more than 0.5. The result for A15G C61G reads 0.698; that for A42G C60A C62A, no more than 0.5. The result for U13A C29U A40C reads 0.54. Then C62A G67A, with 0.817.

Turning to C4U A42G A69C, the yeast fitness was 0.636. As for A42U A70U, the yeast fitness was 0.919. Then C29U G41A, with 0.731; and C34A C62G, with 0.675.

As for C11G C27G C31A C60G, the yeast fitness was no more than 0.5. Then C4G U53A G56A, with no more than 0.5; and C11A G52C C61G, with 0.618. Then A20C A43C A57C, with no more than 0.5.

For the variant G41C G51A, the yeast fitness was 0.844.

For U13G C29U C33U G67A, the yeast fitness was no more than 0.5. The result for U7A G10A C33A A36C G50U reads no more than 0.5; that for C5G G23A G25C, no more than 0.5; that for C27G C46U A70G, 0.727. Then U7A G23C C49G, with 0.566; and C4A C49A G58A, with no more than 0.5; and U19A C34G A40G, with no more than 0.5. Then C11U A43C G44A, with 0.741; and U28G C30G A40C A42U, with no more than 0.5. For C4U C55U A57U, the yeast fitness came out at 0.536. Then C29U A37C C55A G58A, with no more than 0.5; and C30U A42C G48C, with no more than 0.5. Then A21U U26A U54A A70U, with no more than 0.5; and A20C A21C, with 0.608; and G9A U19G, with 0.848. Then C4G U7A G10C A20C, with no more than 0.5; and G10A A21G C27U A40U, with no more than 0.5; and U7C C22U A43U, with no more than 0.5. In the case of G9C G18A C22G C29U U32G A57U, the yeast fitness was no more than 0.5. The result for C30G C34G C66U reads no more than 0.5. Then U35A A70U, with 0.787; and G12C G39A G68C, with no more than 0.5. Then C24G U47A C55G, with 0.847; and G6C A20U C30G C61A, with no more than 0.5. In the case of G10A U13C G18C A20U C30A, the yeast fitness was no more than 0.5. The result for C4A G17A G41A A57C reads no more than 0.5; that for U19C U53C U54A, no more than 0.5; that for G58A C61U, 1.03. The result for A57C C61U C66U A69C reads no more than 0.5. Then C49A G56C G67A, with no more than 0.5; and C27U A43C, with 0.965; and C29G G48A C49U, with no more than 0.5.

As for A15U G58C, the yeast fitness came out at 0.916. In the case of U26A U32C C49G, the yeast fitness was 0.575. As to U3C C30G A43C G48A, the yeast fitness is no more than 0.5. As for U28G G41C G56A, the yeast fitness worked out at 0.562. Then C29U C34G C55U C61G, with 0.508; and C31U A40U C66A, with no more than 0.5; and A14C C30U G50C C66U, with no more than 0.5. The result for C4A C5G A42G reads no more than 0.5.

C4G C34G A42U C61U: the yeast fitness came to 0.646. Turning to C31A A36U, the yeast fitness worked out at 0.705. Then C4U G6A C49U, with 0.706; and C11U U16A G67A, with 0.551; and G18C C55U G67C, with 0.565. Then G6C A15G C24U C60A, with 0.554.

With G10A G48C G67C, the yeast fitness amounted to 0.56. As to A36U G48A C49A G68A, the yeast fitness was no more than 0.5. Then C11A U28C C46A C55U C61U, with no more than 0.5; and G23C C24A C30G A40U U47A G51C G63A C66A A69U, with 0.54. The result for A15U C29U C66A reads 0.57; that for C11A G18A A36G A42C, 0.711.

As for C22A C30A U54C C55G, the yeast fitness is no more than 0.5. U26C C29U G63A: the yeast fitness came out at 0.672. For the variant A21U A40C U59C C62U G67U, the yeast fitness was no more than 0.5. With G9A G23A C27A, the yeast fitness is no more than 0.5. For C33G C46A, the yeast fitness is 0.71. Take U8A G10C C27A G48A: the yeast fitness was no more than 0.5. Consider G18C C30G C62G, for which the yeast fitness is no more than 0.5.

For the variant C5G A37C G51C A57G, the yeast fitness stood at 0.598. With G12C C61A A65U, the yeast fitness is no more than 0.5. Regarding C5U U8A A69C, the yeast fitness was no more than 0.5. Then C61G A69G, with 0.567; and C5G G17A C34A G39C A40C G56C C61G C62G G68C, with no more than 0.5. Consider U7A G10C G17A C22U C27G, for which the yeast fitness is no more than 0.5. Then C5A A20U C27G G41A A57U U64A, with 0.642; and U2C C34G A45C A57C, with no more than 0.5; and A15G C49A A69U, with 0.579.

C34A G44A A57U: the yeast fitness was no more than 0.5. The result for U2C G63C C66U reads no more than 0.5; that for C5U C24U C46G A65C, 0.537; that for G25A U28A A36U A37U A42U, no more than 0.5. As to U19A C27U A42U A45G U64A, the yeast fitness was no more than 0.5. Regarding C4A A15C C60U U64A C66A G68A A69G, the yeast fitness is no more than 0.5. The result for U2A U8A C33U A43U A57G reads no more than 0.5; that for C5G C22U G56C, no more than 0.5; that for C11U U19A A42G, 0.56. The result for U3G C30U G48C reads 0.593; that for G6A U28A, 0.821; that for C5U G6C A36C G48C C62U, 0.546.

Consider U16A C30U G56C, for which the yeast fitness was no more than 0.5.

U7G C34A A36U G52A C60A: the yeast fitness was no more than 0.5. Then C49A G67A, with 0.579; and U3G A42C, with 0.754. Then A70C, with 1.04; and C24A C27U C30U G52C, with 0.596; and U3C C29U, with 0.844. Regarding U19A U47A, the yeast fitness is 0.837. The result for C11A C24G C30G A57U G68U reads no more than 0.5. With A42G A43C A70U, the yeast fitness came out at 0.745. Consider U59C C62U G68U, for which the yeast fitness came out at 0.609. The result for G12C U32C G41C A57G reads no more than 0.5; that for G10C G50A U59A G67U, no more than 0.5; that for C5A A15C G67U, 0.526. The result for U7A C27U G52C reads 0.583. The result for A42C U53A reads 0.626. As for C30U G38A C61U, the yeast fitness was 0.692. The result for G10A U47C C62U reads 0.566.

For the variant U13G U19A C27U C29U, the yeast fitness was no more than 0.5.

For the variant C24G A70U, the yeast fitness was 0.639. The result for C5U C33G C34G C46U reads no more than 0.5; that for U19G C49U G50U, no more than 0.5. U3C A14C A21G A37U C49A C60G: the yeast fitness stood at 0.629. The result for C5G C34U A70U reads no more than 0.5. G12C G25A A45C: the yeast fitness is 0.543. As for G39C A43G, the yeast fitness amounted to 0.684. With C27G A36G G63C C66U, the yeast fitness was no more than 0.5.

As to C29G A40C, the yeast fitness was 0.685. Then U8C C29A C34G A36G A40C U47A, with no more than 0.5; and U26A C33A A37G, with 0.581; and C4U G18A G39C G58C G67A, with no more than 0.5. With U2A C5G C66U, the yeast fitness turned out to be 0.657.

For the variant U26A U28A C31U G67A, the yeast fitness was no more than 0.5.

Values taken from the RNAGym collection of RNA variant scans (doi:10.1126/science.aae0568).
